Data on 98 molecules can be found in ChEMBL document CHEMBL4513216, “Probing the Open Global Health Chemical Diversity Library for Multistage-Active Starting Points for Next-Generation Antimalarials” (ACS Infect Dis, 2020).

This data set in a line: Toxicity liver stage against HepG2, at 10uM. The data set is classed as cell-based. The arrangement: test concentration 10 uM, cell line HepG2-A16-CD81EGFP. The following applies: human, HepG2-A16-CD81EGFP cells; read-out: INHIBITION
The essentials:
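Uninfected HepG2-A16-CD81EGFP cells, 3 × 10^3 per well, 1536-well, plated on prespotted compound at 10 μM final, parasite-free screening media added to match infected plates; puromycin 10 μM positive, DMSO 0.5% negative; run in parallel with 48 h PbLuc assay at 37 °C, 5% CO2; viability by CellTiter-Glo luminescence, normalized to controls.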
As for `COc1ccc(Cl)cc1-c1nc(N)nc(N(C)C)n1`, the cytotoxicity at 10 µM is -4.01%.
For `COc1ccc(CN(C)C(=O)CSc2nnc(N)s2)c(OC)c1OC`, the cytotoxicity at 10 µM stood at 7.59%.
Under `N#Cc1cccnc1N1CCN(C(=O)CCC(=O)c2cccs2)CC1` stands -8.7%; under `CC(=O)Nc1ccc(C(=O)NCCCn2cccc2)cc1`, -2.66%.
With `COCCNC(=O)NC1(c2nc(C)no2)CCCCC1`, the cytotoxicity at 10 µM was determined as 1.56%.
Under `COC1(CNC(=O)NCc2ccccc2)CCSC1` (stereo not drawn) stands -2.42%.
Take `Cc1nc(N2CCOCC2)nc(C)c1NC(=O)COc1ccccc1`: the cytotoxicity at 10 µM was determined as 4.17%.
For `O=S(=O)(NCCn1ccc(-c2cccs2)n1)C1CC1`, the cytotoxicity at 10 µM was -0.297%.
For the molecule `CC(C)CN1C[C@@H]2CN(S(=O)(=O)c3cccs3)C[C@@H]2C1=O`, the cytotoxicity at 10 µM was 4.09%.
Regarding `COCCN1C(=O)CCC12CCCN(C(=O)NC(C)C)CC2` (stereo not drawn), the cytotoxicity at 10 µM came out at 1.32%.
On to `CCOCC1COCCC12CCN(C(=O)CS(C)(=O)=O)CC2` (stereo not drawn), for which the cytotoxicity at 10 µM is -1.99%.
The result for `c1cnc(NCc2noc3c2CN(C2CCOC2)CC3)nc1` (stereo not drawn) reads -3.71%; that for `COc1ccc(NC(=O)Cn2nc(C)ccc2=O)cc1OC`, 1.57%; that for `O=C(CSC1CCc2ccccc2NC1=O)NCCc1ccco1` (stereo not drawn), -13%.
As for `COC(=O)c1ccc(OC)c(Cn2cc(N)cn2)c1`, the cytotoxicity at 10 µM was -7.8%.
The result for `CCc1cc(O)n2nc(C3CCCN3C(=O)c3ccccn3)cc2n1` (stereo not drawn) reads -0.805%; that for `CCC(=O)N1CCC(c2nc(C)ncc2-c2ccncc2)CC1`, 6.04%.
For the molecule `Nc1nc(C2CCN(C(=O)c3cnco3)CC2)cs1`, the cytotoxicity at 10 µM is -3%.
As to `Cc1nc(Nc2ncccn2)cc(C2CCCN2Cc2ncc[nH]2)n1` (stereo not drawn), the cytotoxicity at 10 µM was -15.3%.
Regarding `Cc1ncsc1CN1C[C@@H](O)[C@](O)(CNC(=O)c2ccccn2)C1`, the cytotoxicity at 10 µM is -0.973%.
Turning to `COc1cc(F)ccc1NC(=O)NCCNC(=O)OC(C)(C)C`, the cytotoxicity at 10 µM was -3.97%.
On to `CC(C)CC1(C(=O)NCCc2nncn2C2CC2)CCC1`, for which the cytotoxicity at 10 µM is -1.06%.
For `O=C(CNC(=O)C1(c2ccc(F)cc2F)CCC1)Nc1cccnc1`, the cytotoxicity at 10 µM was -5.82%.
Turning to `N#Cc1ccc(CN2CCCCC2Cn2cncn2)cc1` (stereo not drawn), the cytotoxicity at 10 µM is -1.05%.
Under `NC(=O)C(NC(=O)CSCc1ccc(Cl)s1)c1ccccc1` (stereo not drawn) stands 9.12%; under `CCCN(CC(=O)N(C)C)C(=O)c1ccc(-c2nc(C)cs2)cc1`, -15.7%; under `Cc1nn2cccnc2c1C(=O)NCc1ccnc(OCC2CC2)c1`, -41.6%.
The result for `Cc1cc(Br)ccc1CNC(=O)C1(O)CCSCC1` reads 8.88%; that for `COC(=O)CN(C(=O)c1ccco1)c1cccc(F)c1`, -4.81%.
Consider `CC(C)(C)CC(=O)NCC(=O)NS(=O)(=O)c1cccnc1`, for which the cytotoxicity at 10 µM is -3.13%.
Under `O=C1CC2(CCSC2)C(=O)N1CCCc1ccccc1` (stereo not drawn) stands 6.43%; under `Cc1csc(CN(CC2CCCO2)C(=O)c2ccc(C)nc2C)n1` (stereo not drawn), -1.19%.
Under `Cn1c(NCCC(=O)N2CCCC2)c(C#N)c(=O)n(C)c1=O` stands -9.28%; under `CCCN(C(=O)CN1CCn2c(nnc2C2CC2)C1)C1=CCCCC1`, 6.19%; under `CC(=O)NCCC(=O)NCc1cc(Br)ccc1OC(F)F`, -6.47%.
Under `CSCC(=O)NCc1cc(Br)ccc1OC(F)F` stands -8.22%.
As for `CCN1CCC(NC(=O)CN2CCCC2Cn2cccn2)CC1` (stereo not drawn), the cytotoxicity at 10 µM was 1.98%.
The result for `CC(C)NC(=O)Nc1ccccc1CN1CCOCC1` reads 4.89%.
On to `CN(C)C(=O)Cc1nc(CN2CCCCC2Cn2cncn2)cs1` (stereo not drawn), for which the cytotoxicity at 10 µM is -0.868%.
On to `COc1ccccc1NCC(=O)NCc1ccc(-c2ccn[nH]2)cc1`, for which the cytotoxicity at 10 µM is -1.99%.
For the molecule `COc1cc(S(=O)(=O)Nc2cn[nH]c2)ccc1Br`, the cytotoxicity at 10 µM was -1.47%.
Regarding `COc1cccc(NC(C(N)=O)c2ccc(Br)cc2)c1` (stereo not drawn), the cytotoxicity at 10 µM came to 11.3%.
Under `COCc1nc(CNc2cccc(-c3csc(C)n3)c2)cs1` stands 1.98%.
In the case of `O=C(Nc1ccccc1C(=O)N1CCCC1)NC1CCOCC1`, the cytotoxicity at 10 µM was -3.27%.
The result for `CS(=O)(=O)c1nccn1Cc1ccc(C(N)=O)cc1` reads 6.77%.
`Cc1nc(CSc2nc(=O)ccn2C(C)C)cs1`: the cytotoxicity at 10 µM came out at 16.4%.
Under `CN1CCN(C(=O)C2CC=CC2)c2ccccc21` stands 14.9%; under `O=C(Cc1cccc(F)c1)NC1CCCc2cn[nH]c21` (stereo not drawn), 16.5%; under `Cc1cccc(NS(=O)(=O)c2cnn(C)c2)c1C#N`, -0.655%.
`CN(Cc1ccc(F)cc1F)CC(C)(CO)CO`: the cytotoxicity at 10 µM was -2.52%.
On to `CSC1(CNC(=O)N(C)Cc2ccc(Cl)s2)CCOCC1`, for which the cytotoxicity at 10 µM is 8.08%.
Regarding `Cc1ccc(C2CSCCN2C(=O)C2=CCCC2)o1` (stereo not drawn), the cytotoxicity at 10 µM is -6.12%.
Under `Cn1cc(-c2csc(CN3CCOCC3)n2)cn1` stands -11.4%; under `CN1N=C(C(=O)N(Cc2ccco2)C2CC2)CCC1=O`, -2.62%.
Under `COCCC(=O)N1CC[C@@H]2O[C@@H](C)C[C@H]2C1` stands -2.78%; under `Cc1occc1C(=O)N1CC[C@@H](N2CCOCC2)[C@@H]1Cc1ccccc1`, -4.09%.
The result for `CCN(C)c1ncnc2c1CCN(Cc1ccoc1)CC2` reads -0.439%.
In the case of `O=c1[nH]c(-c2ccncc2)ncc1-c1ccnc(N2CCOCC2)n1`, the cytotoxicity at 10 µM was -1.2%.
On to `CCn1ccnc1CN(C)c1nc(-c2ccc(Cl)cc2)nc2c1CNC2`, for which the cytotoxicity at 10 µM was -12.7%.
Under `OCCCN1CCc2[nH]nc(C(c3ccccc3)c3ccccc3)c2C1` stands -0.869%; under `Cn1ccc2c(-c3cc(N)nc(N4CCOCC4)n3)ccnc21`, -3.67%; under `CCc1cnc(N2Cc3cnc(C(C)(C)C)nc3C2)nc1`, 3.51%.
Under `Cc1n[nH]c(CN2CCN(Cc3ccccc3)[C@@H]3CS(=O)(=O)C[C@@H]32)n1` stands -7.42%; under `Cn1ncc2c(N3CCCC(C)(O)C3)nc(C(C)(C)C)nc21` (stereo not drawn), -43.6%.
As to `c1ccc(Cc2noc(-c3ccc(NCC4CCCOC4)nc3)n2)cc1` (stereo not drawn), the cytotoxicity at 10 µM is -1.05%.
On to `COc1ccc(CN2CCCC3(CC2)CNC(=O)O3)cc1OC` (stereo not drawn), for which the cytotoxicity at 10 µM turned out to be 5.75%.
Under `CC(=O)N1CCC(NC(C)c2cnn(-c3ccc(F)cc3F)c2C)CC1` (stereo not drawn) stands -6.4%; under `CCCc1nccn1-c1cccc(C(C)O)c1` (stereo not drawn), 5.82%.
Under `Cc1cccc(CN2CCC(NS(C)(=O)=O)CC2)n1` stands 9.87%; under `CN(C)S(=O)(=O)N1CC[C@]2(O)CCN(Cc3cccc(F)c3)C[C@@H]2C1`, -5.16%.
Under `N#Cc1cccc(N2CCCC3(CCC(=O)N(C4CCCC4)C3)C2)n1` (stereo not drawn) stands -0.0436%; under `CN(C)CC(C)(C)Cn1cnc(-c2ccccc2)c1-c1ncc[nH]1`, 9.21%.
Take `Cc1nn(C)c(C)c1CN(CCO)C(=O)C1COc2ccccc2C1` (stereo not drawn): the cytotoxicity at 10 µM is -8.07%.
The result for `CCc1ccc(CN2CCNC(C(=O)N3CCN(C)CC3)C2)o1` (stereo not drawn) reads -0.891%.
Take `CCn1nc(C)c(CCNC(=O)C2CCCN(CC(N)=O)C2)c1C` (stereo not drawn): the cytotoxicity at 10 µM is -11.8%.
Under `CCc1nnc2n1CCN(Cc1csc(Cc3ccccc3)n1)C2` stands -25%.
For `Cc1cc(NC(=O)CN2CCN(c3nccs3)C(C)C2)no1` (stereo not drawn), the cytotoxicity at 10 µM is -9.66%.
The result for `Cc1cc(CN2CCC(N(C)Cc3nnc(C4CC4)n3C)C2)on1` (stereo not drawn) reads -11.6%; that for `Cc1ccccc1C1(C(=O)NCCN(C)C)CCOCC1`, -1.95%; that for `Cc1nnc2n1CCN(C(=O)c1cc(Br)c(Cl)[nH]1)C2`, -12.7%.
On to `CN(Cc1ccc(O)cc1)C(=O)NC1CCCN(c2ncccn2)C1` (stereo not drawn), for which the cytotoxicity at 10 µM was -9.63%.
Under `CC(c1c(F)cccc1F)N1CCN(Cc2nccn2C)CC1` (stereo not drawn) stands -13.6%; under `CCc1nnc2n1CCN(C(=O)c1ccnc(N(C)C)c1)C2`, -21%; under `Cc1nc(C2CCCN(C(=O)c3c(C)nn4cccnc34)C2)no1` (stereo not drawn), -7.62%.
`Cn1cc(C2CCCN2CCC(=O)N2CCc3sccc3C2)cn1` (stereo not drawn): the cytotoxicity at 10 µM was -8.25%.
Regarding `COCCOc1ccccc1C(=O)N1CCCC(c2cc(C)[nH]n2)C1` (stereo not drawn), the cytotoxicity at 10 µM was -22.6%.
The result for `COc1ccc(CNC(C)c2ccc3[nH]c(=O)[nH]c3c2)cc1` (stereo not drawn) reads -5.04%.
Take `CCc1nccn1C1CCCN(C(=O)c2csc(COC)n2)C1` (stereo not drawn): the cytotoxicity at 10 µM was -8.11%.
For `NC(=O)N1CC2(CCNCC2)c2cc(Cl)ccc21`, the cytotoxicity at 10 µM was 1.79%.
Take `COc1cc(CN(CCCN(C)C)Cc2ccccn2)cc2c1OCO2`: the cytotoxicity at 10 µM stood at 1.44%.
Under `Cc1ccc(CN2CCc3[nH]nc(C(=O)N4CCNC(=O)C4)c3C2)s1` stands 12%.
The result for `COCC1CN(Cc2ccc(OC)cc2)Cc2nnn(CC3CC3)c21` (stereo not drawn) reads -2.47%; that for `CC(C)c1nn(C)c(Cl)c1CNCc1ccc(N(C)C)nc1`, -13.6%.
In the case of `CC(C)(CN)NS(=O)(=O)c1cccc(F)c1F`, the cytotoxicity at 10 µM was -5.7%.
Under `COc1ccc(CC(=O)N2C[C@H]3CN(Cc4ccccn4)C[C@H]3C2)cc1` stands 3.5%.
Regarding `CNC(=O)[C@@]12CCO[C@@H]1CCN(Cc1scnc1C)C2`, the cytotoxicity at 10 µM turned out to be 6.12%.
`c1ccc(N2CC3(CCN(Cc4cccnc4)C3)C2)nc1`: the cytotoxicity at 10 µM amounted to 1.11%.
In the case of `O=C(c1cccnc1)N1C[C@H]2CC[C@@H](C1)N(Cc1cc(F)ccc1F)C2`, the cytotoxicity at 10 µM is -10.2%.
